Data as given in ChEMBL document CHEMBL4033667, “Design, synthesis, and identification of a novel napthalamide-isoselenocyanate compound NISC-6 as a dual Topoisomerase-IIα and Akt pathway inhibitor, and evaluation of its anti-melanoma activity” (Eur J Med Chem, 2017).
Activity calls are given as the source filed them. The calls are words filed in the database; no cut-off is given here.

Assays:
UACC-903 [1] = assay: Antiproliferative activity against human UACC-903 cells harboring BRAF V600E mutant after 24 hrs by MTT assay; type: functional, cell-based; conditions: UACC-903, 24 h
Method in brief: (§1)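 MTT viability in melanoma lines grown in DMEM with 10% FBS and pen/strep at 37 °C, 5% CO2. 3000 cells/well, settled overnight, then exposed to compound (0 to 50 µM) in triplicate for 24, 48 or 72 h. MTT (5.0 mg/mL solution) added 3 h before termination. IC50 from non-linear regression (variable slope), mean ± SD.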

UACC-903 [2] = assay: Antiproliferative activity against human UACC-903 cells harboring BRAF V600E mutant after 48 hrs by MTT assay; type: functional, cell-based; conditions: UACC-903, 48 h; method in brief: as §1
UACC-903 [3] = assay: Antiproliferative activity against human UACC-903 cells harboring BRAF V600E mutant after 72 hrs by MTT assay; type: functional, cell-based; conditions: UACC-903, 72 h; method in brief: as §1
[4] = Antiproliferative activity against human 1205 Lu cells harboring BRAF V600E mutant after 24 hrs by MTT assay; type: functional, cell-based; method in brief: as §1
[5] = Antiproliferative activity against human 1205 Lu cells harboring BRAF V600E mutant after 48 hrs by MTT assay; type: functional, cell-based; method in brief: as §1
[6] = Antiproliferative activity against human A375M cells harboring BRAF V600E mutant after 24 hrs by MTT assay; type: functional, cell-based; method in brief: as §1
[7] = Antiproliferative activity against human A375M cells harboring BRAF V600E mutant after 72 hrs by MTT assay; type: functional, cell-based; method in brief: as §1
CHL-1 [8] = assay: Antiproliferative activity against human CHL-1 cells harboring wild type BRAF after 24 hrs by MTT assay; type: functional, cell-based; conditions: CHL-1, 24 h; method in brief: as §1
CHL-1 [9] = assay: Antiproliferative activity against human CHL-1 cells harboring wild type BRAF after 72 hrs by MTT assay; type: functional, cell-based; conditions: CHL-1, 72 h; method in brief: as §1
NHDF = assay: Cytotoxicity against human NHDF cells assessed as reduction in cell viability at 5 uM after 48 hrs by MTT assay; type: cell-based
Method in brief: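 nHDF normal fibroblasts grown in serum-free fibroblast basal medium with growth kit and pen/strep/amphotericin B. Treated 48 h at set concentrations, with viability read by MTT assay.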

[10] = biological target: DNA topoisomerase 2-alpha (Homo sapiens) (UniProt P11388); assay: Inhibition of human DNA topoisomerase 2alpha assessed as decrease in relaxation of supercoiled pBR322 DNA at 0.5 to 5 uM after 1 hr by ethidium bromide staining-based agarose gel electrophoresis
DNA topoisomerase 2-alpha (Homo sapiens), sequence (P11388 whole entry): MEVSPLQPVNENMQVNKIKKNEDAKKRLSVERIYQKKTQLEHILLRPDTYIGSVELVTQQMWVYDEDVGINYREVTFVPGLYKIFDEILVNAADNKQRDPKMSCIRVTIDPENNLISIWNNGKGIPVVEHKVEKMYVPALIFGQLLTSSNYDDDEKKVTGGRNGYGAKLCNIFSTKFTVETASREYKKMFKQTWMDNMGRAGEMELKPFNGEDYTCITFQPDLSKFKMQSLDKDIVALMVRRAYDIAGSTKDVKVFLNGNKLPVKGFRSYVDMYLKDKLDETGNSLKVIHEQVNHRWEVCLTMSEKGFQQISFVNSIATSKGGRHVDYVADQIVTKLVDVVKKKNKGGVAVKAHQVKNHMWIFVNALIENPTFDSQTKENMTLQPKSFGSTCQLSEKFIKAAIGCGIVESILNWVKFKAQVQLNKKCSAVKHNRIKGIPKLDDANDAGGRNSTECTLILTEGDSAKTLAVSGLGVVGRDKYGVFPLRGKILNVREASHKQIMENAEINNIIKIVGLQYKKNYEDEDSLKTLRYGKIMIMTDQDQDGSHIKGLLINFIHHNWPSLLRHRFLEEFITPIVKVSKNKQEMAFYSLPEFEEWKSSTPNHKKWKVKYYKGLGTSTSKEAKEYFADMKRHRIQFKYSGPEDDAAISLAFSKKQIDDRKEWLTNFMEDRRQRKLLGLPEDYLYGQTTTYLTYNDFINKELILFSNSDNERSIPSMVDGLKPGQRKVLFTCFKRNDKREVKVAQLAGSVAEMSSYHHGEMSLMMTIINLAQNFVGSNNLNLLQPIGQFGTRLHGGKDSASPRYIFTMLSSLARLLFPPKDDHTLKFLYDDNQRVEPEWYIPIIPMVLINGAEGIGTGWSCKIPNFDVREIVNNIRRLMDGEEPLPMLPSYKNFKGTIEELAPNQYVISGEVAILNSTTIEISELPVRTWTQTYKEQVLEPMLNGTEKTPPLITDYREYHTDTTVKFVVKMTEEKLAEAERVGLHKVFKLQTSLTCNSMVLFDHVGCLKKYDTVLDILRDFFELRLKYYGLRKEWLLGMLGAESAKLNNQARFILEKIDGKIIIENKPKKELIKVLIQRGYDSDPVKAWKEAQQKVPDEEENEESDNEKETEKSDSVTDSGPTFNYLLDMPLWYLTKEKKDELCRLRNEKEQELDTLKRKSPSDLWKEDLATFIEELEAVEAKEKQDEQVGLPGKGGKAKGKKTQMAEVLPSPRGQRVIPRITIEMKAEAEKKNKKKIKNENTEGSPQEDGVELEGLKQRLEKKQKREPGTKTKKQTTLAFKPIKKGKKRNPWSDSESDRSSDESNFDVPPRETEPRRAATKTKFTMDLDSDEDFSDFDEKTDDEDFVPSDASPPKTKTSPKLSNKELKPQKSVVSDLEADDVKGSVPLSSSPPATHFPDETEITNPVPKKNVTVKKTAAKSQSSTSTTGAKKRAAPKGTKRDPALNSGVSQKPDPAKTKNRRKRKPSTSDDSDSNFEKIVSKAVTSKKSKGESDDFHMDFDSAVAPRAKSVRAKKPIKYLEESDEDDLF
Method in brief: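 Kit-based relaxation assay: supercoiled plasmid DNA with 4 units of human Topo-IIα in assay buffer plus test agent or DMSO at 37 °C (1 h in legend, 30 min in methods). Stopped with 10% SDS, then proteinase K 15 min at 37 °C. Run on 1% agarose 1-2 h, ethidium bromide 2 h, destain 15 min in TAE, UV imaging.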

Homo sapiens = species on record: Homo sapiens; assay: Inhibition of DNA topoisomerase 2 in human UACC-903 cells assessed as increase in H2AX phosphorylation at 5 uM after 6 hrs by DAPI staining-based immunocytochemistry analysis; type: cell-based
Method in brief: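 UACC903 cells (1.6 × 10^5) on coverslips overnight, then 5 µM or DMSO for 6 h. Fixed in 4% formaldehyde and blocked 1 h (0.3% Triton X-100, 5% donkey serum). Anti-p-H2A.X 1:500 overnight at 4 °C, then Alexa Fluor 488 secondary 1:500 with phalloidin for 1 h. DAPI mounting, imaged at 60X.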

[11] = biological target: Mitogen-activated protein kinase; ERK1/ERK2 (Homo sapiens) (UniProt P27361+P28482); assay: Inhibition of Erk1/2 phosphorylation in human UACC-903 cells at 2.5 to 5 uM after 24 hrs by Western blot analysis; type: cell-based
Mitogen-activated protein kinase; ERK1/ERK2 (Homo sapiens), sequence (P27361 whole entry, looked up): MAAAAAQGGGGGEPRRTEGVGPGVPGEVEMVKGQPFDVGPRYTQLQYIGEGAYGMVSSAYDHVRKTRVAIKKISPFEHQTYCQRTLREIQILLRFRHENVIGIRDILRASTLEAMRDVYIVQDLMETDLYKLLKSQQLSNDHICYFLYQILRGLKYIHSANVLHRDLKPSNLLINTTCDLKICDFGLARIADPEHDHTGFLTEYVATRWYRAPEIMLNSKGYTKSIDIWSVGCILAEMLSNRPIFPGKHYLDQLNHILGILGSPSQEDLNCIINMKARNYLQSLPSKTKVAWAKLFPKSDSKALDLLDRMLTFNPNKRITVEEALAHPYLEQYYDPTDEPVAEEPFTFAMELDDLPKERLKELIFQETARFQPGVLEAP
Mitogen-activated protein kinase; ERK1/ERK2 (Homo sapiens), sequence (P28482 whole entry, looked up): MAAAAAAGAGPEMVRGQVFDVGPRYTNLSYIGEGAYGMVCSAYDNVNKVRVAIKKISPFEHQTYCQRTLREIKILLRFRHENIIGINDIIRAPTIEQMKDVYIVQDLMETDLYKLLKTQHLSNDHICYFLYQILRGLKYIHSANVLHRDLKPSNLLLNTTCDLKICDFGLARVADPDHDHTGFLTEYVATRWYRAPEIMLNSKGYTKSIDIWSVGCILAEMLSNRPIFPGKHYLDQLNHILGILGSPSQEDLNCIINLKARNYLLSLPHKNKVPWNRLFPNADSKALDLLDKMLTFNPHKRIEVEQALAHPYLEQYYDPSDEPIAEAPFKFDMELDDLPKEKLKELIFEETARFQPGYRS

UACC-903 [12] = assay: Induction of apoptosis in human UACC-903 cells assessed as viable cells at 5 uM after 24 hrs by Annexin-V/7-AAD staining-based fluorescence assay (reference value: 83.90%); type: functional; conditions: UACC-903, 24 h, read-out: Activity
UACC-903 [13] = assay: Induction of apoptosis in human UACC-903 cells assessed as early apoptotic cells at 5 uM after 24 hrs by Annexin-V/7-AAD staining-based fluorescence assay (reference value: 13.15%); type: functional
UACC-903 [14] = assay: Induction of apoptosis in human UACC-903 cells assessed as necrotic cells at 5 uM after 24 hrs by Annexin-V/7-AAD staining-based fluorescence assay (reference value: 0.17%); type: functional
UACC-903 [15] = assay: Induction of apoptosis in human UACC-903 cells assessed as viable cells at 10 uM after 24 hrs by Annexin-V/7-AAD staining-based fluorescence assay (reference value: 83.90%); type: functional; conditions: UACC-903, 24 h, read-out: Activity
UACC-903 [16] = assay: Induction of apoptosis in human UACC-903 cells assessed as early apoptotic cells at 10 uM after 24 hrs by Annexin-V/7-AAD staining-based fluorescence assay (reference value: 13.15%); type: functional
UACC-903 [17] = assay: Induction of apoptosis in human UACC-903 cells assessed as late apoptotic cells at 10 uM after 24 hrs by Annexin-V/7-AAD staining-based fluorescence assay (reference value: 2.78%); type: functional
UACC-903 [18] = assay: Induction of apoptosis in human UACC-903 cells assessed as necrotic cells at 10 uM after 24 hrs by Annexin-V/7-AAD staining-based fluorescence assay (reference value: 0.17%); type: functional
UACC-903 [19] = assay: Induction of apoptosis in human UACC-903 cells assessed as increase in caspase 3/7 activity by measuring viable cells at 5 uM after 24 hrs by 7-AAD staining-based fluorescence assay (reference value: 77.50%); type: functional
Method in brief: (§2)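 Muse caspase-3/7 kit on UACC903 cells after 24 h at given doses or DMSO. Cell-permeant NucView DEVD-linked DNA dye fluoresces after cleavage by active caspase 3/7. 7-AAD marks cells with compromised membranes. Gates: live, early apoptotic (caspase+/7-AAD−), late apoptotic (both +), necrotic (7-AAD+ only).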

UACC-903 [20] = assay: Induction of apoptosis in human UACC-903 cells assessed as increase in caspase 3/7 activity by measuring late apoptotic cells at 5 uM after 24 hrs by 7-AAD staining-based fluorescence assay (reference value: 6.08%); type: functional; method in brief: as §2
UACC-903 [21] = assay: Induction of apoptosis in human UACC-903 cells assessed as increase in caspase 3/7 activity by measuring early apoptotic cells at 10 uM after 24 hrs by 7-AAD staining-based fluorescence assay (reference value: 16.08%); type: functional; method in brief: as §2
UACC-903 [22] = assay: Induction of apoptosis in human UACC-903 cells assessed as increase in caspase 3/7 activity by measuring late apoptotic cells at 10 uM after 24 hrs by 7-AAD staining-based fluorescence assay (reference value: 6.08%); type: functional; method in brief: as §2
UACC-903 [23] = assay: Induction of apoptosis in human UACC-903 cells assessed as increase in caspase 3/7 activity by measuring necrotic cells at 10 uM after 24 hrs by 7-AAD staining-based fluorescence assay (reference value: 0.34%); type: functional; method in brief: as §2
UACC-903 [24] = assay: Antitumor activity against human UACC-903 cells xenografted in Harlan Sprague Dawley mouse assessed as reduction in tumor burden at 0.6 umole, ip administered 3 times a week measured on day 40 relative to vehicle-treated control; type: functional; design: scale not given: the % may be the effect or the level left
Method in brief: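 5×10^6 UACC 903 cells in 0.2 mL DMEM/10% FBS injected s.c. into both flanks of 4-6 week female athymic nude mice. From day 6, randomised groups (5 mice, 2 tumours each) received i.p. DMSO or 0.6 µmole in DMSO (100 µL) three times weekly. Caliper tumour volume and body weight taken thrice weekly to day 40; mean ± SEM.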

## O=C1c2cccc3cccc(c23)C(=O)N1CCCCCCN=C=[Se]
UACC-903 [1]
  IC50: 13.4 µM
UACC-903 [2]
  IC50: 2.5 µM
UACC-903 [3]
  IC50: 1.7 µM
[4]
  IC50: 13.4 µM
[5]
  IC50: 10.6 µM
[6]
  IC50: 11.8 µM
[7]
  IC50: 4.4 µM
CHL-1 [8]
  IC50: 13.7 µM
CHL-1 [9]
  IC50: 0.8 µM
NHDF
  Activity: > 70%
[10]
  inhibition: Active
Homo sapiens
  inhibition: Active
[11]
  inhibition: inactive
UACC-903 [12]
  viability at 5 µM: 83.2%
UACC-903 [13]
  Activity: 11.47%
UACC-903 [14]
  Activity: 0.84%
UACC-903 [15]
  viability at 10 µM: 49.1%
UACC-903 [16]
  Activity: 35%
UACC-903 [17]
  Activity: 15.52%
UACC-903 [18]
  Activity: 0.35%
UACC-903 [19]
  Activity: 69.34%
UACC-903 [20]
  Activity: 9.86%
UACC-903 [21]
  Activity: 3%
UACC-903 [22]
  Activity: 41.76%
UACC-903 [23]
  Activity: 0.8%
UACC-903 [24]
  Activity: 69%
